Compounds with a hit are over-represented: about 2.8% of the library has one in this group of screens.
PAFAH2 inh: PAFAH2 (human) inhibition | recombinant PAFAH2, FP-rhodamine activity probe, fluorescence polarization | inhibition, % at 3.39 µM | hit rate 0.99% among 340,000 | AID 492956;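 active = inhibition above the mean over all tested compounds plus 3 SD, cut at about 30% in these data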;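 note: inhibitors block probe labeling of enzyme so polarization drops; 0% = enzyme with DMSO and 100% = wells lacking PAFAH2 protein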
PAFAH1B2 inh: inhibitors of human PAFAH1B2 | recombinant PAFAH1B2, FP-rhodamine activity probe, fluorescence polarization | inhibition, % at 3.39 µM | hit rate 1.2% among 340,000;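 active = inhibition above the mean of all tested compounds plus 3 SD, cut at about 24% in these data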;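 note: 0% = enzyme with DMSO and 100% = wells lacking PAFAH1B2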
Target sequence (P68402 whole entry, looked up): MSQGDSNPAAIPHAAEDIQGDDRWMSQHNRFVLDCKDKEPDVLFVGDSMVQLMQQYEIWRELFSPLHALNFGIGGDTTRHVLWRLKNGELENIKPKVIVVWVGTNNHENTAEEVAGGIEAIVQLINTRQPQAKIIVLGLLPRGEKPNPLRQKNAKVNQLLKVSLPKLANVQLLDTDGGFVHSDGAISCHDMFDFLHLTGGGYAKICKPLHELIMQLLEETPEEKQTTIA
pPAFAH inh: pPAFAH (human) enzyme inhibition; hit rate 1.5% among 330,000; Q13093; recombinant pPAFAH, FP-rhodamine probe fluorescence polarization; inhibition, % at 3.39 µM;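 active = inhibition above the mean inhibition across the screen plus 3 SD, cut at about 25% in these data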;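 note: inhibitors block binding of the rhodamine activity-based probe so polarization drops; 0% = enzyme with DMSO and 100% = wells lacking pPAFAH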
ABHD4 inh: inhibitors of mouse ABHD4; Q8VD66; purified mABHD4, FP-Rh probe fluorescence polarization; inhibition, % at 8.92 µM; hit rate 0.54% among 370,000; AID 720543;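 active = inhibition exceeding the mean over every tested compound plus 3 SD, cut at about 30% in these data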;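 note: 0% = plate median of compound wells and 100% = S159A mutant with DMSO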
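assay system = mABHD4 protein | compound dosing = single nominal dose of 8.92 µM, 0.89% DMSO final | read-out basis = percent inhibition of probe binding, normalized to plate controls | schedule = Enzyme–compound pre-incubation 45 min, then probe 60 min, both 25 °C | detection = fluorescence polarization, excitation 525 nm, emission 598 nm, BODIPY TMR filters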
PAFAH1B3 FP inh: inhibitors of human PAFAH1B3. Q15102. recombinant PAFAH1B3, FP-rhodamine probe, fluorescence polarization. inhibition, % at 3.39 µM. hit rate 0.28% among 340,000. AID 492972;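 active = inhibition above the screen-wide average of all tested compounds plus 3 SD, cut at about 25% in these data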;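 note: 0% = enzyme with DMSO only and 100% = wells lacking PAFAH1B3 protein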
Target sequence (Q15102 whole entry, looked up): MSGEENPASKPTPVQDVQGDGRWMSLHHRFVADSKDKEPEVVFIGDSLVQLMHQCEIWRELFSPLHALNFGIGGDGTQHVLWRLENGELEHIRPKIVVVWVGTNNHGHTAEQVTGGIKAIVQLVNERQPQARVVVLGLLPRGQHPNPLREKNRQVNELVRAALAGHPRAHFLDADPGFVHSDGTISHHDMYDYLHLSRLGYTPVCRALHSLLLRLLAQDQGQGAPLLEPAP
HTRA1 inhibitor: inhibitors of human serine peptidase HTRA1; Q92743; AID 504803; recombinant HTRA1, FP-rhodamine activity-based probe, fluorescence polarization; hit rate 0.5% among 340,000; inhibition, % at 5.96 µM; in the data active = inhibition above about 36%;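 note: 0% = enzyme with DMSO and 100% = wells lacking enzyme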
PAFAH1B3 confirm: confirmation of human PAFAH1B3 inhibitors; hit rate 30% among 390; shares compounds with PAFAH1B3 FP inh; inhibition, % at 3.39 µM; recombinant PAFAH1B3, FP-Rh activity-based probe, fluorescence polarization;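 active = average inhibition over triplicate runs above the hit cutoff set in the earlier primary screen, cut at about 25% in these data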;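 note: 0% = enzyme with DMSO and 100% = wells lacking PAFAH1B3 protein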
HTRA1 conf: confirmation of human HTRA1 inhibitors; inhibition, % at 5.96 µM; shares compounds with HTRA1 inhibitor; recombinant HTRA1, FP-rhodamine activity-based probe, fluorescence polarization; hit rate 66% among 1,600;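 active = mean inhibition over three repeats above a set limit taken from the earlier primary screen, cut at about 37% in these data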;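 note: 0% = HTRA1 with DMSO and 100% = wells lacking HTRA1; inhibitors block probe binding so polarization drops and inhibition rises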
mABHD4 conf: ABHD4 (mouse) inhibition, FP confirmation | shares compounds with ABHD4 inh | purified mABHD4, FP-Rh probe fluorescence polarization | inhibition, % at 8.92 µM | hit rate 55% among 1,800 | AID 720658;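 active = mean inhibition across replicates above the hit cutoff set in the primary screen, cut at about 30% in these data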;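 note: 0% = wild-type ABHD4 with DMSO and 100% = catalytically dead S159A mutant with DMSO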
* = called active by the depositor; nt = not tested or not shown.

SMILES	PAFAH2 inh	PAFAH1B2 inh	pPAFAH inh	ABHD4 inh	PAFAH1B3 FP inh	HTRA1 inhibitor	HTRA1 conf	others
Cc1ccccc1CCC[C@H](CC1CCCCC1)CN(C)C(=O)Oc1ccccc1	nt	nt	nt	13	nt	nt	nt
O=C(NCCN1CCC2(CC1)C(=O)NCN2c1ccccc1)C(c1ccccc1)c1ccccc1	nt	nt	nt	16	nt	nt	nt
COc1ccccc1CCNCc1cc2c(cc1[N+](=O)[O-])OCO2	5	7	8	14	2	42*	10
CCOC(=O)c1c(-n2c(C)cc(/C=C3/C(=O)NC(=O)N(CC)C3=O)c2C)sc2c1CCCC2	-10	2	5	0	-2	-4	nt
COC(=O)c1nc(-c2ccc3c(n2)C(=O)C(N)=C(OC)C3=O)c(N)c(-c2ccc(OC)c(OC)c2O)c1C	22	23	12	20	70*	8	nt	PAFAH1B3 confirm=67*
Cc1ccc2nc(-c3ccc(CN4CCC(n5nnc6ccccc65)CC4)cc3)c(-c3ccccc3)nc2c1	nt	nt	nt	-9	nt	nt	nt
Cn1ccnc1P(=S)(c1nccn1C)c1nccn1C	9	-1	0	3	12	71*	106*
C=CCN1CCc2cccc3c2[C@H]1Cc1ccc(O)c(O)c1-3	-7	-3	17	44*	8	63*	80*	mABHD4 conf=24
O=C(O)c1cc2ccccc2n1C1CCN(Cc2ccccc2)CC1	nt	nt	nt	3	nt	nt	nt
CC1=C[C@@H]2c3cccc4[nH]cc(c34)C[C@H]2N(C)C1	6	-1	5	19	14	40*	16
CN(C)[C@@H]1C(=O)C(C(N)=O)=C(O)[C@@]2(O)C(=O)C3=C(O)c4c(O)cccc4[C@@](C)(O)C3C[C@@H]12 (stereo not given in full)	21	16	32*	64*	30*	22	nt	PAFAH1B3 confirm=13;mABHD4 conf=9
CN1C2(C)c3ccccc3C1(c1ccccc1)c1ccccc12	nt	nt	nt	4	nt	nt	nt
CCn1nc(/C=C/c2ccccc2)nc2c(=O)n(C)c(=O)nc1-2	nt	nt	nt	1	nt	nt	nt
CCCCn1c(NS(=O)(=O)c2ccc(C)cc2)c(C(=O)OCC)c2nc3ccccc3nc21	7	6	11	15	40*	-49	nt	PAFAH1B3 confirm=7
O=C(COc1ccccc1)Nc1ccc(Cl)cc1C(=O)c1ccccc1	-2	-1	5	5	-2	-5	nt
S=P(c1ccccc1)(c1ccccc1)c1cnc2ccccn12	nt	nt	nt	-8	nt	nt	nt
O=C(NCCN1CCC2(CC1)C(=O)NCN2c1ccccc1)c1ccc(Cl)c(Cl)c1	nt	nt	nt	18	nt	nt	nt
CC(C)[C@H]1C(=O)N2CCC[C@H]2[C@]2(O)O[C@](NC(=O)[C@@H]3C=C4c5cccc6[nH]cc(c56)C[C@H]4N(C)C3)(C(C)C)C(=O)N12	-1	6	21	nt	31*	33	nt	PAFAH1B3 confirm=9
Cc1ccc(C(=O)COC(=O)Cc2ccccc2)cc1	-1	9	8	-3	1	1	nt
Oc1ccc(/C=N/NP(=S)(c2ccccc2)c2ccccc2)cc1O	3	2	19	24	3	58*	62*
CCCNC(=O)c1c(N)n(CC2CCCO2)c2nc3ccccc3nc12 (stereo not given)	-1	8	14	5	27*	-1	nt	PAFAH1B3 confirm=12
O=C(COC(=O)Cc1ccccc1)NC(=O)NC1CCCCC1	10	2	-4	2	7	36*	38*
COC(=O)C1(N(C)c2ccccc2)CCN(Cc2ccccc2)CC1	nt	nt	nt	5	nt	nt	nt
COc1cccc(-n2c(/C=C/c3ccc(O)c(O)c3)nc3ccccc3c2=O)c1	7	1	33*	21	-9	58*	47*

Compound activity from PubChem.
